Reference: ChEMBL document CHEMBL3124899, “Design, synthesis, and characterization of α-ketoheterocycles that additionally target the cytosolic port Cys269 of fatty acid amide hydrolase” (J Med Chem, 2014)
Each block holds one compound with its values, some of them ahead of it. Calls of active or inactive are those of the source. The calls are words filed in the database; no cut-off is given here.

Experiments:
[1] = biological target: T1, Fatty-acid amide hydrolase 1 (Rattus norvegicus, UniProt P97612); experiment: Time-dependent inhibition of recombinant rat FAAH expressed in Escherichia coli assessed as breakdown of [14C]-oleamide preincubated for 3 hrs by Dixon plot analysis
T1 sequence (P97612 whole entry): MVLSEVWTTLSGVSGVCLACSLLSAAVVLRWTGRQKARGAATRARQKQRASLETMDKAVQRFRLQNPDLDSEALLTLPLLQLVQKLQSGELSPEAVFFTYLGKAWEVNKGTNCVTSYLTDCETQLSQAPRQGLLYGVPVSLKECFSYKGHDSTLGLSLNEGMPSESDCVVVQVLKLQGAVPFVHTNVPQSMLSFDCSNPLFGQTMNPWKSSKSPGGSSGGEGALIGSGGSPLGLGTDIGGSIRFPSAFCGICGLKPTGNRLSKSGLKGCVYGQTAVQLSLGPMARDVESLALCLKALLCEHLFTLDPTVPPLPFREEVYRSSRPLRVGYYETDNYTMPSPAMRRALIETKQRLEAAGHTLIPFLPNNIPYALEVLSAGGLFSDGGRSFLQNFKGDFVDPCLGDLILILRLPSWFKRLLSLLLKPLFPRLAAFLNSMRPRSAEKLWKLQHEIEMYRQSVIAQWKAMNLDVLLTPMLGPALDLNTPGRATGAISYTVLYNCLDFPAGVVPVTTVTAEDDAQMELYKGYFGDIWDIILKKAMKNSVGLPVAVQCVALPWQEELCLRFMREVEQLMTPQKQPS
Outline: (§1)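 The reaction used 20 μM 14C-oleamide in pH 9.0 Tris/EDTA/Triton X-100/Hepes buffer at 20–23 °C, at three inhibitor concentrations. HCl-quenched time points were analysed by EtOAc extraction and TLC for oleic acid formation. Ki came from a Dixon plot.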

[2] = biological target: T2, Fatty-acid amide hydrolase 1 (Rattus norvegicus) (UniProt P97612); experiment: Noncompetitive inhibition of recombinant rat FAAH expressed in Escherichia coli assessed as breakdown of [14C]-oleamide at 3 to 5 nM preincubated for 3 hrs by Lineweaver-Burk plot analysis
T2 sequence (whole entry): T1 sequence (P97612 whole entry)

Mus musculus [3] = organism: Mus musculus; experiment: Selectivity ratio of IC50 for mouse brain membrane ABHD6 to IC50 for mouse FAAH
Mus musculus [4] = experiment: In vivo inhibition of FAAH in C57Bl/6J mouse assessed as increase in AEA level in brain at 30 mg/kg, ip after 3 hrs relative to vehicle-treated control; assay type: functional; conditions: route intraperitoneal
Outline: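 Male C57Bl/6J mice (<6 months, 20–28 g), n = 3, received 30 mg/kg i.p. in 18:1:1 saline/ethanol/emulphor at 10 μL/g. Brains were taken 3 h later and homogenized in CHCl3/MeOH/Tris with d4-PEA, d4-AEA and pentadecanoic acid standards. The organic extract was quantified by LC–ESI-MS/MS in positive mode and compared with vehicle-treated mice.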

[5] = biological target: T2, Fatty-acid amide hydrolase 1 (Rattus norvegicus); experiment: Irreversible inhibition of recombinant rat FAAH expressed in Escherichia coli assessed as remaining activity at IC80 preincubated for 3 hrs followed by 370 fold dilution measured after 18 hrs
Mus musculus [6] = organism: Mus musculus; experiment: Selectivity ratio of IC50 for mouse brain membrane KIAA1363 to IC50 for mouse FAAH
Mus musculus [7] = organism: Mus musculus; experiment: Selectivity ratio of IC50 for mouse brain membrane MAGL to IC50 for mouse FAAH
[8] = biological target: T2, Fatty-acid amide hydrolase 1 (Rattus norvegicus); experiment: Competitive reversible inhibition of recombinant rat FAAH expressed in Escherichia coli using [14C]-oleamide as substrate at 1 to 5 nM preincubated for 3 hrs by Lineweaver-Burk plot analysis
[9] = Chemical stability in enzymatic assay buffer assessed as transient enzyme adduct formation; assay type: ADME
[10] = biological target: T1, Fatty-acid amide hydrolase 1; experiment: Inhibition of recombinant rat FAAH expressed in Escherichia coli assessed as breakdown of [14C]-oleamide by Dixon plot analysis
Outline: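 Purified rat FAAH expressed in E. coli, with no inhibitor preincubation. The enzyme was at 1 nM, or 800, 500 or 200 pM for tight binders. It was mixed with 20 μM 14C-oleamide in pH 9.0 Tris/EDTA/glycerol/Triton X-100/Hepes buffer at room temperature, with three inhibitor concentrations. Aliquots were quenched in 0.1 N HCl at three time points, extracted with EtOAc and separated by TLC. Ki came from a Dixon plot.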

[11] = biological target: T2, Fatty-acid amide hydrolase 1 (Rattus norvegicus); experiment: Competitive reversible inhibition of recombinant rat FAAH expressed in Escherichia coli using [14C]-oleamide as substrate at 3 to 5 nM preincubated for 3 hrs by Lineweaver-Burk plot analysis
[12] = Chemical stability in assay buffer assessed as compound hydrolysis after 6 hrs; assay type: physicochemical
[13] = biological target: T1, Fatty-acid amide hydrolase 1; experiment: Time-dependent inhibition of recombinant rat FAAH expressed in Escherichia coli assessed as breakdown of [14C]-oleamide preincubated for 6 hrs by Dixon plot analysis; outline: as §1
[14] = biological target: T1, Fatty-acid amide hydrolase 1; experiment: Time-dependent inhibition of recombinant rat FAAH expressed in Escherichia coli assessed as breakdown of [14C]-oleamide preincubated for 1 hr by Dixon plot analysis; outline: as §1
[15] = biological target: T2, Fatty-acid amide hydrolase 1 (Rattus norvegicus); experiment: Mixed-type inhibition of recombinant rat FAAH expressed in Escherichia coli assessed as breakdown of [14C]-oleamide preincubated for 3 hrs by Lineweaver-Burk plot analysis
Mus musculus [16] = experiment: In vivo inhibition of FAAH in C57Bl/6J mouse assessed as increase in AEA level in brain at 30 mg/kg, ip measured within 1.5 to 3 hrs; assay type: functional, organism-based; set-up: dose 30 mg/kg
Mus musculus [17] = experiment: In vivo inhibition of FAAH in C57Bl/6J mouse assessed as increase in PEA level in brain at 30 mg/kg, ip measured within 1.5 to 3 hrs; assay type: functional, organism-based; set-up: dose 30 mg/kg
Mus musculus [18] = experiment: In vivo inhibition of FAAH in C57Bl/6J mouse assessed as increase in OEA level in brain at 30 mg/kg, ip measured after > 6 hrs; assay type: functional, organism-based; set-up: dose 30 mg/kg
Mus musculus [19] = experiment: In vivo inhibition of FAAH in C57Bl/6J mouse assessed as increase in PEA level in brain at 30 mg/kg, ip measured after > 6 hrs; assay type: functional, organism-based; set-up: dose 30 mg/kg
[20] = biological target: T2, Fatty-acid amide hydrolase 1 (Rattus norvegicus); experiment: Noncompetitive inhibition of recombinant rat FAAH expressed in Escherichia coli assessed as breakdown of [14C]-oleamide at 0.5 to 5 nM preincubated for 3 hrs by Lineweaver-Burk plot analysis
Mus musculus [21] = experiment: In vivo inhibition of FAAH in C57Bl/6J mouse assessed as increase in OEA level in brain at 30 mg/kg, ip measured within 1.5 to 3 hrs; assay type: functional, organism-based; set-up: dose 30 mg/kg
Mus musculus [22] = experiment: In vivo inhibition of FAAH in C57Bl/6J mouse assessed as increase in AEA level in brain at 30 mg/kg, ip measured after > 6 hrs; assay type: functional, organism-based; set-up: dose 30 mg/kg
[23] = biological target: T2, Fatty-acid amide hydrolase 1 (Rattus norvegicus); conditions: 5 to 10 nM
[24] = biological target: T2, Fatty-acid amide hydrolase 1 (Rattus norvegicus); experiment: Noncompetitive inhibition of recombinant rat FAAH expressed in Escherichia coli assessed as breakdown of [14C]-oleamide at 1 to 5 nM preincubated for 3 hrs by Lineweaver-Burk plot analysis
[25] = biological target: T2, Fatty-acid amide hydrolase 1 (Rattus norvegicus); experiment: Noncompetitive inhibition of recombinant rat FAAH expressed in Escherichia coli assessed as breakdown of [14C]-oleamide at 1 to 3 nM preincubated for 3 hrs by Lineweaver-Burk plot analysis
Mus musculus [26] = experiment: In vivo inhibition of FAAH in C57Bl/6J mouse assessed as increase in OEA level in brain at 30 mg/kg, ip measured within 2 to 3 hrs; assay type: functional, organism-based; set-up: dose 30 mg/kg
Mus musculus [27] = experiment: In vivo inhibition of FAAH in C57Bl/6J mouse assessed as increase in AEA level in brain at 30 mg/kg, ip measured within 2 to 3 hrs; assay type: functional, organism-based; set-up: dose 30 mg/kg
[28] = biological target: T2, Fatty-acid amide hydrolase 1 (Rattus norvegicus); conditions: 1 to 10 nM
Mus musculus [29] = experiment: In vivo inhibition of FAAH in C57Bl/6J mouse assessed as increase in PEA level in brain at 30 mg/kg, ip measured within 2 to 3 hrs; assay type: functional, organism-based; set-up: dose 30 mg/kg

SMILES: CS(=O)(=O)/C=C/c1ccc(-c2cnc(C(=O)CCCCCCc3ccccc3)o2)nc1
Ki [1]: 0.3 nM
inhibition [2]: Active
Ratio IC50 (Mus musculus [3]): > 10000
fold change (FC) (Mus musculus [4]): 2.8
remaining activity after dilution [5]: Active
Ratio IC50 (Mus musculus [6]): > 10000
Ratio IC50 (Mus musculus [7]): > 200

SMILES: COC(=O)c1ccc(-c2cnc(C(=O)CCCCCCc3ccccc3)o2)nc1
inhibition [8]: Active

SMILES: CSC(=O)c1ccc(-c2cnc(C(=O)CCCCCCc3ccccc3)o2)nc1
Stability [9]: Stable
Ki [1]: 2 nM
Ki [10]: 2 nM
inhibition [11]: Active
Stability [12]: Stable

SMILES: CCOC(=O)/C=C/c1ccc(-c2cnc(C(=O)CCCCCCc3ccccc3)o2)nc1
remaining activity after dilution [5]: Active
inhibition [15]: Dose-dependent effect

SMILES: N#C/C=C/c1ccc(-c2cnc(C(=O)CCCCCCc3ccccc3)o2)nc1
remaining activity after dilution [5]: Active
inhibition [15]: Dose-dependent effect
Ki [13]: 2.7 nM

SMILES: CSC(=O)Cc1ccc(-c2cnc(C(=O)CCCCCCc3ccccc3)o2)nc1
inhibition [23]: Active

SMILES: N#CCc1ccc(-c2cnc(C(=O)CCCCCCc3ccccc3)o2)nc1
inhibition (Mus musculus [16]): Active
Ratio IC50 (Mus musculus [3]): > 10000
inhibition (Mus musculus [17]): Active
inhibition (Mus musculus [18]): Active
fold change (FC) (Mus musculus [4]): 3.2
remaining activity after dilution [5]: Active
inhibition [24]: Active
inhibition (Mus musculus [19]): Active
inhibition (Mus musculus [21]): Active
Ki [13]: 0.5 nM
inhibition (Mus musculus [22]): Active
Ratio IC50 (Mus musculus [6]): > 10000
Ratio IC50 (Mus musculus [7]): > 200

SMILES: O=C(CCCCCCc1ccccc1)c1ncc(-c2ccc(CCl)cn2)o1
Ki [13]: 24.6 nM

SMILES: C[S+]([O-])/C=C/c1ccc(-c2cnc(C(=O)CCCCCCc3ccccc3)o2)nc1 (configuration not stated)
inhibition [25]: Active
Ratio IC50 (Mus musculus [3]): > 10000
fold change (FC) (Mus musculus [4]): 2.6
remaining activity after dilution [5]: Active
Ratio IC50 (Mus musculus [6]): > 10000
Ratio IC50 (Mus musculus [7]): > 200

SMILES: COC(=N)Cc1ccc(-c2cnc(C(=O)CCCCCCc3ccccc3)o2)nc1
inhibition [2]: Active
Ratio IC50 (Mus musculus [3]): > 10000
remaining activity after dilution [5]: Active
Ki [13]: 0.6 nM
Ratio IC50 (Mus musculus [6]): > 10000
Ratio IC50 (Mus musculus [7]): > 200

SMILES: CCOS(=O)(=O)/C=C/c1ccc(-c2cnc(C(=O)CCCCCCc3ccccc3)o2)nc1
Ratio IC50 (Mus musculus [3]): > 10000
fold change (FC) (Mus musculus [4]): 3.2
Ki [14]: 0.3 nM
remaining activity after dilution [5]: Active
inhibition [24]: Active
Ratio IC50 (Mus musculus [6]): > 10000
Ratio IC50 (Mus musculus [7]): > 200

Second part, led by results:

Ki [1]: 6.4 nM
SMILES: CSCCCCCc1cnc(C(=O)CCCCCCc2ccccc2)o1

Ki [13]: 4 nM
SMILES: N#CCCCCCc1cnc(C(=O)CCCCCCc2ccccc2)o1

Ki [10]: 6.1 nM
Ki [14]: 6.1 nM
Ki [13]: 6 nM
SMILES: O=C(CCCCCCc1ccccc1)c1ncc(CCCCCBr)o1

Ki [1]: 0.2 nM
Ratio IC50 (Mus musculus [3]): > 10000
remaining activity after dilution [5]: Active
inhibition [20]: Active
Ki [13]: 0.2 nM
Ratio IC50 (Mus musculus [6]): > 10000
Ratio IC50 (Mus musculus [7]): > 200
SMILES: O=C(CCCCCCc1ccccc1)c1ncc(-c2ccc(CBr)cn2)o1
inhibition (Mus musculus [16]): Active
inhibition (Mus musculus [17]): Active
inhibition (Mus musculus [18]): Active
fold change (FC) (Mus musculus [4]): 3.2
inhibition (Mus musculus [19]): Active
inhibition (Mus musculus [21]): Active
inhibition (Mus musculus [22]): Active

inhibition [11]: Active
Stability [12]: Stable
SMILES: CSC(=O)CCCCc1cnc(C(=O)CCCCCCc2ccccc2)o1

inhibition [28]: Active
SMILES: O=C(CCCCCCc1ccccc1)c1ncc(-c2ccccn2)o1
inhibition (Mus musculus [26]): Active
inhibition (Mus musculus [27]): Active
inhibition (Mus musculus [29]): Active
